Data taken from ChEMBL document CHEMBL1147465, “Nucleic acid-binding ligands identify new mechanisms to inhibit telomerase” (Bioorg Med Chem Lett, 2004).

What was measured:
[1] = molecular target: Telomerase reverse transcriptase (Homo sapiens) (UniProt O14746); assay: Inhibition of human telomerase before assembly using recombinant hTR and hTERT at 50 uM
Procedure, shortened: (§1)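 Telomerase reconstituted from in vitro transcribed hTR and hTERT translated in vitro in rabbit reticulocyte lysate. Line 2: ligand added to hTR plus hTERT before a 90 min assembly incubation in lysate. Line 1: ligand added to telomerase already assembled in lysate.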

[2] = molecular target: Telomerase reverse transcriptase (Homo sapiens) (UniProt O14746); assay: Inhibition of human telomerase after assembly using recombinant hTR and hTERT at 50 uM; procedure, shortened: as §1
Euplotes aediculatus = assay: Inhibition of purified telomerase of Euplotes aediculatus at 50 uM
Procedure, shortened: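 Endogenous telomerase purified from E. aediculatus, tested in a direct activity assay with inhibitor at 50 µM.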

Tetrahymena thermophila [3] = assay: Inhibition of telomerase before assembly using recombinant Tetraymena thermophilia TR and TERT at 50 uM
Tetrahymena thermophila [4] = assay: Inhibition of telomerase after assembly using recombinant Tetraymena thermophilia TR and TERT at 50 uM

Chain of Telomerase reverse transcriptase (Homo sapiens) (O14746 whole entry): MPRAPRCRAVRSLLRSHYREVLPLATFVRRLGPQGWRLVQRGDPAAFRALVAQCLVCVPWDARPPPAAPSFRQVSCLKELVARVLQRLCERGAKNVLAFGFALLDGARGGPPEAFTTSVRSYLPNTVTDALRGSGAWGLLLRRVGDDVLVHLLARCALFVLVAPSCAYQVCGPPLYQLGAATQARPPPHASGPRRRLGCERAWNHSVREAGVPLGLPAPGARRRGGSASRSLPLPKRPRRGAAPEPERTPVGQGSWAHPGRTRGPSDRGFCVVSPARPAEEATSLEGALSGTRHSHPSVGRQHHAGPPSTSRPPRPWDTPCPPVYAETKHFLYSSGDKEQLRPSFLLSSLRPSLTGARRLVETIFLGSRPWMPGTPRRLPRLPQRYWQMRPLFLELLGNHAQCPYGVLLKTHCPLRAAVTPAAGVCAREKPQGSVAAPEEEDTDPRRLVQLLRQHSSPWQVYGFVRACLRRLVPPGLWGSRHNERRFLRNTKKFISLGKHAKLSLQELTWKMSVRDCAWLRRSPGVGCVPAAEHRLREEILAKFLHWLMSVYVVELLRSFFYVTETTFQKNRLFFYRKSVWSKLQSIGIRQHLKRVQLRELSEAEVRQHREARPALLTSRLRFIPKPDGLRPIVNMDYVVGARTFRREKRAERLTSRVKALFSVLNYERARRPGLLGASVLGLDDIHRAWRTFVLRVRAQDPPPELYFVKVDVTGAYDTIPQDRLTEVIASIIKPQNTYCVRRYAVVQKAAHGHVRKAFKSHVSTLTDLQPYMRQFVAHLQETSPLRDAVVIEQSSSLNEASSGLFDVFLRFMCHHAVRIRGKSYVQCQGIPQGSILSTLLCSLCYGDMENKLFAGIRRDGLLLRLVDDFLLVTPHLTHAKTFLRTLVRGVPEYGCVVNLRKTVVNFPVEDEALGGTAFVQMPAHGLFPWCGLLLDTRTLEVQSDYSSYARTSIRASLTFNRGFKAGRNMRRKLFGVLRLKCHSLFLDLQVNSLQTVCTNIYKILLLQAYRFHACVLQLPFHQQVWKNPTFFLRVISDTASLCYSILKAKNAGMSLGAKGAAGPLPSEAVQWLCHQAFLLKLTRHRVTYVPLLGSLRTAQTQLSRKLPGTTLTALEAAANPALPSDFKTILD

Compound | inhibition [1] [%] | inhibition [2] [%] | inhibition (Euplotes aediculatus) [%] | inhibition (Tetrahymena thermophila [3]) [%] | inhibition (Tetrahymena thermophila [4]) [%]
NC[C@@H]1O[C@H](O[C@H]2[C@@H](O)[C@H](O[C@@H]3[C@@H](O)[C@H](N)C[C@H](N)[C@H]3O[C@H]3O[C@H](CO)[C@@H](O)C[C@H]3N)O[C@@H]2CO)[C@H](N)[C@@H](O)[C@@H]1O[C@H]1O[C@H](CO)[C@@H](O)[C@H](O)[C@@H]1O | 50 | 12 | 10 | 0 | 0
Cn1cc(NC(=O)c2cc(NC(=O)c3cc(NC=O)cn3C)cn2C)cc1C(=O)NCCC(=N)N | 10 |  | 75 | 0 | 0
CN(C)[C@@H]1C(O)=C(C(N)=O)C(=O)[C@@]2(O)C(O)=C3C(=O)c4c(O)cccc4[C@@](C)(O)[C@H]3C[C@@H]12 | 10 |  | 0 | 0 | 0
NC[C@@H]1O[C@H](O[C@H]2[C@@H](O)[C@H](O[C@@H]3[C@@H](O)[C@H](N)C[C@H](N)[C@H]3O[C@H]3O[C@H](CO)[C@@H](O)[C@H](O)[C@H]3N)O[C@@H]2CO)[C@H](N)[C@@H](O)[C@@H]1O | 60 | 29 | 0 | 0 | 0
CN1CCN(c2ccc3[nH]c(-c4ccc5[nH]c(-c6ccc(O)cc6)nc5c4)nc3c2)CC1 | 81 | 34 | 86 | 50 | 15
GENTAMICIN | 64 | 19 | 0 | 0 | 0
Nc1ccc2cc3ccc(N)cc3nc2c1 | 95 | 90 | 52 | 90 | 90
CN[C@@H]1C[C@H](N)[C@@H](O)[C@H](O[C@H]2O[C@H](CO)[C@H](O)[C@@H]3O[C@@]4(O[C@@H]23)O[C@H]([C@H](N)CO)[C@H](O)[C@H](O)[C@H]4O)[C@H]1O | 0 |  | 0 | 0 | 0
NCC[C@H](O)C(=O)N[C@@H]1C[C@H](N)[C@@H](O[C@H]2O[C@H](CN)[C@@H](O)[C@H](O)[C@H]2O)[C@H](O)[C@H]1O[C@H]1O[C@H](CO)[C@@H](O)[C@H](N)[C@H]1O | 25 |  | 0 | 0 | 0
N=C(N)c1ccc(-c2cc3ccc(C(=N)N)cc3[nH]2)cc1 | 90 | 72 | 0 | 70 | 70
CN[C@@H]1[C@@H](O[C@H]2O[C@H](CO)[C@@H](N)[C@H](O)[C@H]2O)OC2C[C@@H](N)[C@@H](O[C@H]3[C@H](O)[C@@H](O)[C@H](N)C[C@@H]3N)OC2[C@@H]1O (some centres undefined) | 30 |  | 0 | 0 | 0
CN[C@@H]1[C@H](O)[C@H](NC)[C@H]2O[C@@]3(O)C(=O)C[C@@H](C)O[C@H]3O[C@@H]2[C@H]1O | 0 |  | 0 | 0 | 0
CCN(CC)CCCC(C)Nc1c2ccc(Cl)cc2nc2ccc(OC)cc12 (centres undefined) | 82 | 50 | 75 | 93 | 80
